Test results from ChEMBL document CHEMBL1149648, “Norcantharimides, synthesis and anticancer activity: Synthesis of new norcantharidin analogues and their anticancer evaluation” (2007).

What was measured:
Assay type in all cases: functional
[1] = Cytotoxicity against human BE2C cells after 72 hrs by MTT assay; conditions: BE(2)-C
Outline: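 Cells cultured in DMEM with 10% FBS, bicarbonate, penicillin, streptomycin and 4 mM glutamine at 37 °C, 5% CO2. Log-phase cells plated in duplicate at 2500–4000/well; test agent (DMSO stock) added 24 h later. After 72 h continuous exposure, MTT read at 540 nm; means of 3–6 experiments.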

SW480 [2] = assay: Cytotoxicity against human SW480 cells after 72 hrs by MTT assay; conditions: SW480, 72 h
Outline: (§1)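 Cells were grown in DMEM with 10% FBS, bicarbonate, penicillin/streptomycin and 4 mM glutamine at 37 °C under 5% CO2. Log-phase cells were plated in duplicate at 2500–4000 cells/well. After 24 h, medium with or without agent was added (stocks in DMSO or water). Growth inhibition was read by MTT at 540 nm after 72 h continuous exposure. Values are means (SEM) of 3–6 experiments.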

MCF7 [3] = assay: Cytotoxicity against human MCF7 cells after 72 hrs by MTT assay; conditions: MCF7, 72 h; outline: as §1
A-431 [4] = assay: Cytotoxicity against human A431 cells after 72 hrs by MTT assay; conditions: A-431, 72 h; outline: as §1
[5] = Cytotoxicity against human SJG2 cells after 72 hrs by MTT assay; conditions: SJ-G2, 72 h; outline: as §1
A2780 [6] = assay: Cytotoxicity against human A2780 cells after 72 hrs by MTT assay; conditions: A2780, 72 h; outline: as §1
DU-145 [7] = assay: Cytotoxicity against human DU145 cells after 72 hrs by MTT assay; conditions: DU-145, 72 h; outline: as §1
NCI-H460 [8] = assay: Cytotoxicity against human H460 cells after 72 hrs by MTT assay; conditions: NCI-H460, 72 h; outline: as §1
HT-29 [9] = assay: Cytotoxicity against human HT29 cells after 72 hrs by MTT assay; conditions: HT-29, 72 h; outline: as §1
SW480 [10] = assay: Cytotoxicity against human SW480 cells at 100 uM after 72 hrs by MTT assay; conditions: SW480, 72 h
Outline: (§2)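 Log-phase cells in DMEM with 10% FBS (37 °C, 5% CO2) were plated in duplicate at 2500–4000 cells/well. Agent was added 24 h later at a fixed final concentration of 100 µM and left for 72 h continuous exposure. Read-out was MTT absorbance at 540 nm, expressed as percent growth inhibition, where 100% means total growth inhibition.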

[11] = Cytotoxicity against human SJG2 cells at 100 uM after 72 hrs by MTT assay; conditions: SJ-G2, 72 h; outline: as §2
[12] = Cytotoxicity against human BE2C cells at 100 uM after 72 hrs by MTT assay; conditions: BE(2)-C; outline: as §2
DU-145 [13] = assay: Cytotoxicity against human DU145 cells at 100 uM after 72 hrs by MTT assay; conditions: DU-145, 72 h; outline: as §2
HT-29 [14] = assay: Cytotoxicity against human HT29 cells at 100 uM after 72 hrs by MTT assay; conditions: HT-29, 72 h; outline: as §2
NCI-H460 [15] = assay: Cytotoxicity against human H460 cells at 100 uM after 72 hrs by MTT assay; conditions: NCI-H460, 72 h; outline: as §2
A2780 [16] = assay: Cytotoxicity against human A2780 cells at 100 uM after 72 hrs by MTT assay; conditions: A2780, 72 h; outline: as §2
A-431 [17] = assay: Cytotoxicity against human A431 cells at 100 uM after 72 hrs by MTT assay; conditions: A-431, 72 h; outline: as §2
MCF7 [18] = assay: Cytotoxicity against human MCF7 cells at 100 uM after 72 hrs by MTT assay; conditions: MCF7, 72 h; outline: as §2

SMILES | GI50 [1] [µM] | GI50 (SW480 [2]) [µM] | GI50 (MCF7 [3]) [µM] | GI50 (A-431 [4]) [µM] | GI50 [5] [µM] | GI50 (A2780 [6]) [µM] | GI50 (DU-145 [7]) [µM] | GI50 (NCI-H460 [8]) [µM] | GI50 (HT-29 [9]) [µM] | inhibition at 100 µM (SW480 [10]) [%] | inhibition at 100 µM [11] [%] | inhibition at 100 µM [12] [%] | inhibition at 100 µM (DU-145 [13]) [%] | inhibition at 100 µM (HT-29 [14]) [%] | inhibition at 100 µM (NCI-H460 [15]) [%] | inhibition at 100 µM (A2780 [16]) [%] | inhibition at 100 µM (A-431 [17]) [%] | inhibition at 100 µM (MCF7 [18]) [%]
C[C@@]12C(=O)OC(=O)[C@]1(C)[C@H]1CC[C@@H]2O1 [CANTHARIDIN] | 3.7 | 4.5 | 7.5 | 2.9 | 1.7 | 4.4 | 2.1 | 3.3 | 3.2 |  |  |  |  |  |  |  |  | 
O=C1OC(=O)C2C3CCC(O3)C12 (stereo not drawn) [DEMETHYL-CANTHARIDIN] | 43 | 44 | 68 | 31 | 23 | 38 | 28 | 45 | 57 |  |  |  |  |  |  |  |  | 
CCC(CO)N1C(=O)[C@@H]2[C@H](C1=O)[C@@H]1CC[C@H]2O1 (stereo partly drawn) |  |  |  |  |  |  |  |  |  | < 10 | < 10 | < 10 | < 10 | < 10 | < 10 | < 10 | < 10 | < 10
CCCCCCN1C(=O)[C@@H]2[C@H](C1=O)[C@@H]1CC[C@H]2O1 |  |  |  |  |  |  |  |  |  | < 10 | < 10 | < 10 | < 10 | < 10 | < 10 | < 10 | < 10 | < 10
O=C(O)c1ccc(N2C(=O)[C@@H]3[C@H](C2=O)[C@@H]2CC[C@H]3O2)cc1 |  |  |  |  |  |  |  |  |  | < 10 | < 10 | < 10 | < 10 | < 10 | < 10 | < 10 | < 10 | < 10
C=CCN1C(=O)[C@@H]2[C@H](C1=O)[C@@H]1CC[C@H]2O1 |  |  | 80 |  |  |  |  |  |  | 50 | 2 | 62 | 15 | 19 | 20 | 67 | 32 | 96
CC(CO)N1C(=O)[C@@H]2[C@H](C1=O)[C@@H]1CC[C@H]2O1 (stereo partly drawn) |  |  |  |  |  |  |  |  |  | < 10 | < 10 | < 10 | < 10 | < 10 | < 10 | < 10 | < 10 | < 10
O=C(O)CCCCCN1C(=O)[C@@H]2[C@H](C1=O)[C@@H]1CC[C@H]2O1 |  |  |  |  |  |  |  |  |  | 11 | < 10 | 22 | 12 | 14 | 12 | 52 | 11 | 47
O=C1[C@@H]2[C@H](C(=O)N1CC(O)CO)[C@@H]1CC[C@H]2O1 (stereo partly drawn) |  | 62 | 46 | > 100 | > 100 | 59 | > 100 | > 100 | > 100 | 69 | 27 | 73 | 67 | 39 | 32 | > 100 | 60 | > 100
CCCCCCCCCCN1C(=O)[C@@H]2[C@H](C1=O)[C@@H]1CC[C@H]2O1 |  |  |  |  |  |  |  |  |  | 59 | 72 | 39 | 83 | 20 | > 100 | 44 | 52 | 44
O=C1[C@@H]2[C@H](C(=O)N1CCCCCCO)[C@@H]1CC[C@H]2O1 |  |  |  |  |  |  |  |  |  | 16 | 12 | 22 | < 10 | 21 | 14 | 18 | 6 | 51
CCC(C)N1C(=O)[C@@H]2[C@H](C1=O)[C@@H]1CC[C@H]2O1 (stereo partly drawn) |  |  |  |  |  |  |  |  |  | < 10 | < 10 | < 10 | < 10 | < 10 | < 10 | < 10 | < 10 | < 10
COC(CO)CN1C(=O)[C@@H]2[C@H](C1=O)[C@@H]1CC[C@H]2O1 (stereo partly drawn) |  |  |  |  |  |  |  |  |  | < 10 | < 10 | < 10 | < 10 | 12 | < 10 | < 10 | < 10 | 33
O=C1[C@@H]2[C@H](C(=O)N1C1CCCCC1)[C@@H]1CC[C@H]2O1 |  |  |  |  |  |  |  |  |  | < 10 | < 10 | < 10 | < 10 | < 10 | < 10 | < 10 | < 10 | < 10
C=CCCN1C(=O)[C@@H]2[C@H](C1=O)[C@@H]1CC[C@H]2O1 |  |  |  |  |  |  |  |  |  | < 10 | < 10 | < 10 | < 10 | < 10 | < 10 | < 10 | < 10 | < 10
O=C1[C@@H]2[C@H](C(=O)N1CCCN1C(=O)[C@@H]3[C@H](C1=O)[C@@H]1CC[C@H]3O1)[C@@H]1CC[C@H]2O1 |  |  |  |  |  |  |  |  |  | 16 | 10 | 10 | 13 | 10 | 18 | 31 | 10 | 52
